# Screening results from PubChem BioAssay.
# Shown is part of a subset that was picked to be rich in hits.
# H69AR inhibit = growth inhibitors of human H69AR lung tumor cells. H69AR lung tumor viability, ATP luminescence, 72 h; stronger effect = lower value. viability, % at 10 µM. 85,000 compounds, 6% hits. AID 598;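 active means viability at or below 40%; inactive means viability above 40%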;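 further: multidrug resistant small cell line overexpressing MRP-1 efflux transporter; 100% = mean luminescence of untreated control wells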
# HCT116 PTEN-null = suppresses growth of cells with PTEN deletion | HCT116 PTEN-null viability, CellTiter-Glo, 60 h; stronger effect = lower value | viability, % at 10 µM | 140,000 compounds, 1.2% hits | AID 827;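 active means viability at or below a set limit, 4 SD under the median of all tested compounds, cut at about 3.7% in these data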;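 further: PTEN knockout HCT116 line with beta catenin targeted HCT116 as companion control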
# bCat KO growth = beta-catenin-lacking colon tumor cell growth suppression; HCT116 beta-catenin knockout viability, CellTiter-Glo, 60 h; stronger effect = lower value; viability, % at 10 µM; 140,000 compounds, 1.5% hits; AID 818;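 active means viability at or under a set limit, the compound median less 4 SD, cut at about 6% in these data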;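 further: 0% = Hyamine 1622 control at 20 µM and 100% = untreated cell control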
# HUVEC prolif 384 = human endothelial cell proliferation inhibition. 86,000 compounds, 1.1% hits. viability, % at 10 µM (by protocol). HUVEC proliferation, CellTiter-Glo luminescence, 72 h; stronger effect = lower value;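 active means viability at or below 30%; inactive means viability above 30%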;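 further: 100% = median luminescence of DMSO-only cell control wells on each plate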
# Lung fibro prol = blocks proliferation of human lung fibroblasts; LL 47 human lung fibroblast viability, ATP luminescence; stronger effect = lower value; viability, % at 10 µM; AID 719; 85,000 compounds, 1.1% hits;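 active means viability at or below 50% in the single dose screen; inactive means viability above 50%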;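 further: compound exposure lasted 72 h before the ATP readout; 100% = median luminescence of untreated cell-only wells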
#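 test system = LL 47 human lung fibroblasts | amount = 1,150 fibroblasts seeded per well | medium = 15% FBS in IMEM | times = overnight cell rest, 72 h compound treatment at 37 °C | measured by = CellTiter-Glo luminescence measuring cellular ATP | read-out = viability percentage against median untreated-cell control | benchmarks = cell-only wells, no compound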
# Calb biofilm kill = kills Candida albicans biofilms | 85,000 compounds, 0.14% hits | C. albicans biofilm + clotrimazole, Alamar Blue | inhibition, % at 6 µM;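 active means inhibition above 20%; inactive means inhibition below 20%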;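 further: preformed 24 hr biofilms exposed to compound for 48 hr; 0% = biofilm without compound and 100% = blank killed by clotrimazole plus chlorhexidine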
# * hit, by the source's call; . = no result shown.
SMILES,H69AR inhibit,HCT116 PTEN-null,bCat KO growth,HUVEC prolif 384,Lung fibro prol,Calb biofilm kill
COc1ccc(/C=C\C(=O)c2c(O)ccc3c(C)cc(=O)oc23)cc1OC,.,25,20,.,.,.
Cc1ccc(C(C#N)c2ccc(C(=O)c3ccc(F)cc3)cc2)cc1 (stereo not given),96,46,25,17*,104,1
COc1ccc2[nH]c(O)c(N=O)c2c1,.,95,90,.,.,.
CC1c2[nH]c3ccccc3c2CCN1C(=O)Nc1ccccc1 (stereo not given),25*,32,36,82,99,4
COC(=O)C(NC(C)=O)(Nc1nc2c(C)cc(C)cc2s1)C(F)(F)F (stereo not given),26*,32,38,71,88,5
Cc1cccc2nc(C(F)(F)F)nc(=O)n12,.,96,109,.,.,.
O=C(/C=C/c1ccc(Cl)c(Cl)c1)n1cccn1,10*,95,80,79,86,7
COc1cccc(NC(=O)CCNC(=O)Cn2ccc3ccccc3c2=O)c1,104,105,107,100,96,-4
CCCn1c(NC(=O)c2ccc(Cl)c(S(=O)(=O)N3CCCC3)c2)nc2ccccc21,10.0*,9,8,41,56,4
Nc1nonc1-c1nc2ccccc2n1Cc1ccc(F)cc1Cl,39*,62,69,57,55,10
CCn1c(=O)c2cc(S(=O)(=O)NC3CCCCC3)ccc2n(CC)c1=O,93,75,80,89,105,-1
CCCCNC(=S)Nc1ccc([N+](=O)[O-])cc1,.,24,41,.,.,.
O=C(CCc1ccc(S(=O)(=O)N2CCOCC2)cc1)N1CCN(Cc2ccc3c(c2)OCO3)CC1,73,88,84,101,97,4
O=[N+]([O-])c1ccc(NNC(=S)Nc2ccc(F)cc2)cc1,14*,78,67,59,87,7
O=C(Nc1ccc(CN2CCOCC2)cc1)c1ccc(-c2cc(Cl)ccc2Cl)o1,21*,30,27,40,93,5
O=CNc1ccc(S(=O)(=O)NCc2ccccc2)cc1,94,54,67,100,98,0
CC1CCC(C(C)C)C(OC(=O)CSc2nnc(N)s2)C1 (stereo not given),85,80,72,104,100,6
O=C(NCCC1=CCCCC1)c1coc(=O)c(Br)c1,.,1.0*,1.1*,.,.,.
Oc1ccccc1C=NCC(O)c1ccccc1 (stereo not given),.,98,97,.,.,.
O=C(CSc1nnc2c(n1)[nH]c1ccccc12)Nc1ccc2c(c1)OCO2,.,85,86,.,.,.
Cc1nc2c(C(=O)NCCC(C)C)c[nH]n2c(=O)c1Cc1ccccc1F,46,76,91,12*,102,3
COc1ccc(-c2cc(C(F)(F)F)nc(SCCC(=O)N3CCOCC3)n2)cc1,39*,90,90,104,.,5
COc1ccc(/C=C/C(=O)c2cc(F)ccc2OC(=O)c2ccccc2C)cc1OC,.,2.1*,2.2*,.,.,.
CN(C)C(=O)c1ccc(NC(=O)c2ccccc2Sc2ccccc2C#N)cc1,.,96,92,.,.,.
COc1cc(C(=O)O/N=C2\CCCc3c2ccc(OC)c3[N+](=O)[O-])cc(OC)c1OC,17*,78,70,58,71,-1
SMILES,H69AR inhibit,HCT116 PTEN-null,bCat KO growth,HUVEC prolif 384,Lung fibro prol,Calb biofilm kill
CC1CCC(C(C)C)C(OC(=O)Cn2c(-c3ccc(F)cc3)[n+](C)c3ccccc32)C1 (stereo not given),.,1.5*,2.0*,.,.,.
CC1CCC(C(C)C)C(OC(=O)CSc2nc(N)cc(=O)[nH]2)C1 (stereo not given),76,77,73,99,95,4
Cn1ncc(N=Cc2ccccc2O)c1C(=O)Nc1ccccc1,37*,.,96,98,105,0
Fc1ccc(Cn2c(-c3cscn3)nc3ccccc32)c(Cl)c1,106,84,84,90,81,4
O=C1c2ccccc2C(=O)C12OC2c1ccc(Cl)cc1Cl (stereo not given),.,1.7*,2.6*,.,.,.
COC(=O)c1ccc(Oc2cc(C)nc(SC)n2)cc1,30*,19,15,57,58,4
Cc1cc2c(N=O)c(NO)ccc2[nH]1,.,5,4.7*,60,1.9*,7
CC(=O)Nc1sc(C)c(C)c1C(=O)OCC(=O)Nc1cc(S(=O)(=O)N2CCCCC2)ccc1Cl,.,3.1*,40,.,.,.
COc1ccccc1C(=O)O/N=C1/CCCc2c1ccc(OC)c2[N+](=O)[O-],63,85,92,100,103,6
Cc1nc2c(C(=O)NCCC(C)C)c[nH]n2c(=O)c1Cl,.,105,96,.,.,.
CC(=O)/C(=N\Nc1ccc(C)cc1)Sc1nncn1C,.,89,88,.,.,.
CC(C)(C)NC(=O)NC(=O)COC(=O)Cc1coc2ccc3ccccc3c12,.,83,96,.,.,.
CN1CCN(S(=O)(=O)c2ccc(Br)c3nsnc23)CC1,2.9*,78,77,101,89,7
CCCn1c(NC(=O)c2cccc(C)c2C)nc2ccccc21,25*,10,16,53,56,6
Cc1cc(=O)oc(C)c1C(=O)N1CCc2c([nH]c3ccccc23)C1C(C)C (stereo not given),82,80,76,97,98,6
COc1ccccc1NS(=O)(=O)c1cccc(NC(=O)Nc2cccc(Cl)c2)c1,.,6,3.9*,.,.,.
CC(=O)c1c(C)[nH]c(C(=O)OCC(=O)Nc2cc(S(=O)(=O)N3CCCC3)ccc2Cl)c1C,.,69,72,.,.,.
COC(=O)COc1ccc(Oc2cc(C)nc(SC)n2)nn1,88,104,105,83,92,5
Cc1ccc(-c2nc(NC(=O)c3nn(C)cc3[N+](=O)[O-])sc2C)cc1C,.,1.4*,1.6*,.,.,.
CCOC(=O)C1=C(C)N(C)C(=O)NC1c1c(C)nn(-c2ccc(C)cc2)c1Cl (stereo not given),31*,.,78,88,90,1
COc1cc(/C=C(\C#N)c2ccccn2)ccc1OCC(=O)Nc1ccc(Br)cc1,.,5,5.4*,.,.,.
COc1ccc(C(=O)N/C(=C\c2cn(C)c3ccccc23)C(=O)OCC(C)C)cc1,.,107.3,101.4,.,.,.
O=C1CCCC2=C1C(c1ccco1)Nc1ccc(C(=O)c3ccccc3)cc1N2 (stereo not given),13*,29,31,68,84,9
CCOC(=O)C1=C(C)NC(=O)NC1c1c(C)nn(-c2ccccc2)c1Cl (stereo not given),81,107,94,89,97,3
COC(=O)C(NC(C)=O)(Nc1nc(C)cs1)C(F)(F)F (stereo not given),96,112,118,90,95,5
N#CC(c1ccc(F)cc1)c1ccc(C(=O)c2ccc(F)cc2)cc1 (stereo not given),98,28,15,71,96,1
COC(=O)c1nnn(-c2nonc2N)c1CN1CCc2ccccc21,28*,88,92,64,100,7
